STAT3 activator – STAT3 signaling activation. U3A cells, IL-6 STAT3-luciferase reporter, luminescence; 100% = signal with IL-6 EC80 alone. activation (% of control), % at 5.6 µM. 190,000 compounds, 0.91% hits. AID 871;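 active = activation above the screen-wide mean of compound activation plus 3 SD, cut at about 130% in these data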;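 also: 0% = background luminescence of wells with medium and substrate only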
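Material: STAT3-luciferase reporter U3A cells; Probe or stimulus: IL-6 (33 ng/mL); Incubation: compound pre-incubation 1 h before IL-6, then 6 h stimulation at 37 °C; Technique: luminescence from STAT3-driven luciferase reporter; Evaluation: % activation versus median of IL-6-stimulated wells; Controls: IL-6-only high control.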
STAT1 inh – inhibitors of IFN-gamma induced STAT1 signaling; 200,000 compounds, 0.35% hits; inhibition, % at 5.5 µM; NIH 3T3 STAT1-luciferase reporter, luminescence; AID 920;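 active = inhibition above a set limit, the mean inhibition across all tested compounds plus 3 SD, cut at about 34% in these data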;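 also: 0% = IFN-gamma with DMSO and 100% = IFN-gamma with 300 µM nifuroxazide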
NF-kB expr up – raises NF-kB expression in human neuronal cells; fold change at 12.5 µM; 190,000 compounds, 1.6% hits; AID 1239; NF-kB reporter expression; active compounds read high; in the data active = fold change above about 3.3
APP 5'UTR act – APP 5'UTR luciferase reporter activation; activation, % at 2 µM; 190,000 compounds, 1% hits; SH-SY5Y APP 5'UTR luciferase reporter, luminescence; zero percent = DMSO vehicle wells;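 active = activation above a set limit, based on mean plus 3 SD of controls, cut at about 140% in these data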
STAT3 blocker – inhibitors of IL-6 induced STAT3 signaling; U3A cells, IL-6 STAT3-luciferase reporter, luminescence; host cell line lacks STAT1; inhibition, % at 5.5 µM; 190,000 compounds, 0.89% hits; AID 862;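 active = inhibition above the mean inhibition across all screened compounds plus 3 SD, cut at about 44% in these data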;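 also: 0% = DMSO only wells and 100% = 100 µM nifuroxazide control wells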
STAT1 act – STAT1 signaling activation; NIH 3T3 STAT1-luciferase reporter, IFN-gamma, luminescence; 100% = IFN-gamma alone, no compound; activation (% of control), % at 5.5 µM; 200,000 compounds, 2.6% hits; AID 932;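 active = activation above the screen-wide mean activation plus 3 SD, cut at about 130% in these data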;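 also: raw ratio to IFN-gamma control signal so 100% means no change and 0% no light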
An asterisk follows results filed as active; / = no result shown. An excerpt weighted towards active compounds, which were near 4.9% of everything screened.

SMILES | STAT3 activator | STAT1 inh | NF-kB expr up | APP 5'UTR act | STAT3 blocker | STAT1 act
CCOc1ncccc1C(=O)Nc1ncc(C)s1 | 100 | -13 | 0.98 | -9 | 6 | 111
Cc1nn(C(C)C(=O)NCC2CCCO2)c(C)c1[N+](=O)[O-] (configuration not stated) | 97 | -6 | 1.1 | 9 | 10 | 104
Cc1ccc(-c2cc(N)n(Cc3ccc(Cl)cc3)n2)cc1 | 67 | 12 | 1.1 | 0 | 46* | 90
Cc1ccc(-n2c(C)cc(/C=c3/sc4nc5ccccc5n4c3=O)c2C)cc1 | 50 | 43* | 0.38 | -27 | 63* | 61
Cc1c(N=C2N=C(NC(=O)c3ccc(F)cc3)c3ccccc32)c(=O)n(-c2ccccc2)n1C | 82 | -7 | 0.62 | -2 | 26 | 104
O=c1[nH]c(N/N=C/c2ccccc2)nc2ccccc12 | 77 | -50 | 3 | 140* | 31 | 145*
Cc1nn(-c2cccc([N+](=O)[O-])c2)c(N)c1-c1ccccc1 | 108 | -44 | 3.2 | 49 | 0 | 142*
COCCN(C(=O)CSc1nnc(Nc2ccccc2F)s1)c1c(N)n(Cc2ccccc2)c(=O)[nH]c1=O | 109 | 7 | 1.1 | / | -13 | 94
CC1=CS(=O)(=O)CC1SC(=S)N(C)C1CCS(=O)(=O)C1 (configuration not stated) | 108 | 4 | 1.2 | -6 | -5 | 95
O=C(Nc1nnc(-c2cccs2)s1)C1CC1 | 101 | -34 | 1.7 | 27 | 1 | 130*
O=C(CSC(=S)N1CCSCC1)c1ccc(Cl)cc1 | 90 | -31 | 5.2* | 151* | 19 | 129*
COc1ccc(/C=N/NC(=O)c2cc(-c3ccc4c(c3)OCO4)n[nH]2)cc1OC | 109 | -17 | 0.47 | -5 | -4 | 115
COc1ccccc1N1CCN(CC(=O)Nc2c(C)n(C)n(-c3ccccc3)c2=O)CC1 | 104 | -1 | 0.97 | -13 | 2 | 99
CCOC(=O)c1sc(NC(=O)c2ccccc2OC)nc1C | 74 | -51 | 8* | 153* | 39 | 146*
O=C(Nc1nc2ccc(S(=O)(=O)N3CCOCC3)cc2s1)c1cccs1 | 103 | -4 | 2 | 6 | 1 | 102
CN(C(=O)Nc1ccc(Cl)c(Cl)c1)c1ccccc1C(=O)O | 93 | 0 | 1.1 | -9 | 6 | 102
Cc1cccc(-c2c(O)cc(=O)[nH]c2Cl)c1 | 101 | 0 | 5.9* | 11 | 3 | 99
COc1ccccc1OCc1ccc(C(=O)N(C)C)o1 | 94 | -8 | 2 | 5 | 11 | 107
O=C(CSc1nc2ccccc2n1CCc1ccccc1)c1ccc(O)c(O)c1 | 97 | -14 | / | -1 | 9 | 111
COc1cc(CNC(=O)c2cccc(COc3ccc(Cl)cc3)c2)cc(OC)c1 | 83 | -8 | 1.9 | 139* | 19 | 107
Cc1ccn2cc(-c3ccc(NC(=O)c4ccco4)cc3)nc2c1 | 86 | -40 | 3.1 | 139* | 16 | 135*
Cc1cccc(-n2ncc3c(N4CCC(C)CC4)ncnc32)c1 | 78 | -47 | 4.3* | 58 | 34 | 143*
COc1ccc(NC(=O)Cc2ccc(Cl)c(Cl)c2)cn1 | 100 | -8 | 1.1 | 9 | 8 | 106
O=C(CNC(=S)N(Cc1ccccc1)Cc1ccccc1F)NCCc1ccc(Cl)cc1 | 112 | -6 | 1.1 | -11 | -13 | 104
O=C(OCC(=O)N1CCc2ccccc21)c1ccccc1 | 100 | -26 | 2.4 | -13 | 7 | 124
SMILES | STAT3 activator | STAT1 inh | NF-kB expr up | APP 5'UTR act | STAT3 blocker | STAT1 act
CCc1nc2ccccc2c2nc3ccccc3n12 | 86 | 3 | 1.2 | -2 | 21 | 97
Cc1ccc(NC(=O)c2cc(C)n(-c3ccccc3)c2C)cc1 | 24 | 39* | 0.33 | 52 | 88* | 65
c1coc(-c2nc3c4c5c(sc4ncn3n2)CCCC5)c1 | 84 | 9 | 0.82 | 3 | 22 | 91
Cc1cc(C(=O)CN2C(=O)C3CC=CCC3C2=O)c(C)n1-c1ccccc1 (configuration not stated) | 90 | -43 | 2.2 | 184* | 18 | 138*
Cc1cccc2nc(CSCc3ccco3)cn12 | 96 | -38 | 2.3 | 114 | 10 | 135*
Cc1cc(C(=O)CN2C(=O)c3ccccc3S2(=O)=O)c(C)n1CC1CCCO1 (configuration not stated) | 10 | 79* | 0.32 | -86 | 112* | 27
CS(=O)(=O)N(CC(=O)NCc1ccncc1)c1cc(Cl)ccc1Cl | 102 | 5 | 1.2 | -14 | 3 | 94
CCOC(=O)c1c(C)[nH]c(C(=O)NNC(=O)c2ccccc2)c1C | 110 | -51 | 3.4* | 164* | 0 | 146*
Cn1c(CSc2nc3ccccc3s2)nc2ccccc21 | 101 | -45 | 2.1 | 61 | 1 | 142*
CC(C)NC(=O)NC(=O)CSc1nnc(C(F)(F)F)n1C | 101 | 7 | 1.4 | 16 | 1 | 93
CN(C)c1ccc(N2CN=C3SCC(=O)N3C2)cc1 | 128 | -67 | 0.58 | 136* | -31 | 160*
c1ccc(CCNc2ncnc3c2cnn3-c2ccccc2)cc1 | 98 | -43 | 6.5* | 135 | 7 | 140*
COc1ccc(-n2cccc2/C=C2/NC(=O)N(c3cccc(Cl)c3)C2=O)cc1 | 106 | -13 | 0.86 | 23 | -3 | 111
CCC(Cc1ccccc1)NCc1c(C(=O)O)c(C)n(Cc2ccccc2)c1C (configuration not stated) | 90 | 1 | 1.1 | 23 | 14 | 98
O=C(c1cc(-c2cccs2)on1)N1CCN(c2ccc(F)cc2)CC1 | 94 | -1 | 3.4* | -1 | 11 | 101
COc1ccc(-c2nn(-c3ccccc3)cc2/C=C/C(=O)NCCCn2ccnc2)cc1OC | 97 | 6 | 0.48 | -22 | 8 | 94
CCN(c1ccc(NC(=O)CN2C(=O)NC3(CCOc4ccccc43)C2=O)cc1)C(C)C (configuration not stated) | 95 | -6 | 0.95 | -2 | 6 | 106
O=C(Nc1nncs1)C1COc2ccccc2O1 (configuration not stated) | 111 | -9 | 1.5 | 13 | -9 | 108
COc1ccccc1-c1cc(C(=O)Nc2cccnc2)no1 | 112 | -34 | 2.8 | -96 | -7 | 131*
COc1ccccc1-c1nnc(SCC(=O)NCc2cccs2)n1N | 97 | 9 | 1.1 | -18 | 6 | 91
CC1CCN(Cc2nnnn2-c2ccc(Cl)cc2)CC1 | 100 | -1 | 1.2 | 14 | 3 | 101
CC(=O)Nc1ccc(NC(=S)Nc2ccccc2)cc1 | 103 | 3 | 1.1 | 15 | 6 | 99
CC(=O)Nc1ccc(C(=O)OCC(=O)c2cccc([N+](=O)[O-])c2)cc1 | 95 | 13 | 1.1 | 4 | 5 | 88
CCc1ccc(-c2csc(NC(=O)COC(=O)CCc3nc4ccccc4s3)n2)cc1 | 103 | -34 | 1.5 | 107 | -9 | 131*
Cc1cc(C(=O)OCc2nc3ccccc3s2)c(C)o1 | 97 | -36 | 2 | 38 | 12 | 132*
CC(C)C(=O)NNc1nc2ccccc2s1 | 88 | -35 | 2 | 28 | 17 | 132*
CCOC(=O)/C=C1\SCC(=O)N1CC(=O)NCc1cccc(Cl)c1 | 104 | -3 | 1 | 13 | -5 | 103
Cc1nn(C)cc1C(=O)Nc1cc(Oc2ccc(Cl)cc2)cc([N+](=O)[O-])c1 | 106 | 5 | 1 | -2 | -10 | 95
